Reference: ChEMBL document CHEMBL4014268, “Phenolic Compounds from the Lichen Lobaria orientalis” (J Nat Prod, 2017)
Activity calls are given as the source filed them.

Tests used:
Format in all cases: functional, cell-based
HeLa = assay: Cytotoxicity against human HeLa cells at 100 ug/ml by SRB assay
Method in brief: (§1)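 Single-concentration screen at 100 μg/mL against four human cancer lines: HepG2 (liver hepatocellular carcinoma), MCF-7 (breast), NCI-H460 (lung) and HeLa (epithelial carcinoma). Cell viability was read by sulforhodamine B staining, with camptothecin as the positive control.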

HepG2 = assay: Cytotoxicity against human HepG2 cells at 100 ug/ml by SRB assay; method in brief: as §1
NCI-H460 = assay: Cytotoxicity against human NCI-H460 cells at 100 ug/ml by SRB assay; method in brief: as §1
MCF7 = assay: Cytotoxicity against human MCF7 cells at 100 ug/ml by SRB assay; method in brief: as §1

Measured: Activity

Cc1cc(O)cc(OC(=O)c2c(C)cc(O)cc2O)c1
inactive: HeLa | HepG2 | NCI-H460 | MCF7

COC(=O)c1c(C)cc(OC)c(CO)c1Oc1c(O)c(C)c(O)c2c1[C@@H](OC)OC2=O
inactive: HeLa | HepG2 | NCI-H460 | MCF7

COC(=O)/C=C/c1c(OC)cc(C)c(C(=O)OC)c1Oc1c(O)c(C)c(O)c2c1[C@@H](OC)OC2=O
inactive: HeLa | HepG2 | NCI-H460 | MCF7

Cc1cc(O)cc(O)c1C(=O)Oc1cc(O)cc(C)c1C(=O)O
inactive: HeLa | HepG2 | NCI-H460 | MCF7

COc1cc(C)c2c(c1C=O)Oc1c(c(C)c(O)c3c1[C@@H](OC)OC3=O)OC2=O
inactive: HeLa | HepG2 | NCI-H460 | MCF7

COc1cc(C)c2c3c1CO[C@H]1OC(=O)c4c(O)c(C)c(c(c41)O3)OC2=O
inactive: HeLa | HepG2 | NCI-H460 | MCF7

COC(=O)c1c(C)cc(OC)c(/C=C/C(C)=O)c1Oc1c(O)c(C)c(O)c2c1[C@@H](OC)OC2=O
inactive: HeLa | HepG2 | NCI-H460 | MCF7
